Experimental data of several laboratories.
Protocols differ between the studies behind these lines.
Read-out: tubulin polymerisation
Mode: inhibitor

SMILES | technique | pH | IC50
COc1cc2c(cc1O)CCN(Cc1cc(OC)c(OC)c(OC)c1)C2 | absorbance | – | > 20 µM
CCCOc1ccc(N(C)c2cc(C)nc3ccc(Cl)cc23)cc1 | – | – | 5.4 µM
COc1ccc(S(=O)(=O)c2ccccc2)c(OC)c1OC | absorbance | pH 6.6 | > 40 µM
CCCOc1ccc(Nc2cc(C)nc3ccc(Cl)cc23)cc1 | – | – | > 100 µM
COc1ccc(C(=O)c2cc3c(-c4ccccc4)c(O)ccc3o2)cc1 | absorbance | – | 2.8 µM
COc1ccc(N(C)c2nc(C)nc3c2C[C@@H](C)C3)cc1 (racemic) | absorbance | – | 1.9 µM
COc1cc2c(cc1OS(N)(=O)=O)CCN(Cc1cc(OC)c(OC)c(OC)c1)C2 | absorbance | – | > 20 µM
COc1ccc(Sc2ccccc2)c(OC)c1OC | absorbance | pH 6.6 | > 40 µM
COc1ccc(/C=C\c2cc(OC)c(OC)c(OC)c2)cc1O | absorbance | – | 1.4 µM
COc1ccc([S+]([O-])c2ccc(OC)c(OC)c2OC)cc1 (centres unmarked) | absorbance | pH 6.6 | > 40 µM
COc1ccc(N(C)c2nc(C)nc3c2CCC3)cc1 | absorbance | – | 1.6 µM
